Assay results from article PMC3458512 (Organic & biomolecular chemistry, 2012).

Assays:
T. gondii tachyzoites = T. gondii tachyzoites growth assay; type: cell-based, Toxoplasma gondii; settings: read-out: IC50 T. gondii tachyzoites; growth inhibition of tachyzoites
[1] = biological target: T. cruzi farnesyl pyrophosphate synthase (TcFPPS) (Trypanosoma cruzi, UniProt Q8WS26); test: TcFPPS enzymatic activity inhibition assay; type: biochemical; settings: read-out: IC50 TcFPPS; recombinant enzyme
[2] = biological target: T. gondii farnesyl pyrophosphate synthase (TgFPPS) (Toxoplasma gondii, UniProt Q197X6); type: biochemical; settings: read-out: IC50 TgFPPS
T. cruzi amastigotes = T. cruzi amastigotes assay; type: cell-based, Trypanosoma cruzi
Outline: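 Vero cells gamma-irradiated (2,000 Rads), seeded at 3.4 × 10^4/well in RPMI + 10% FBS, overnight at 35 °C, 7% CO2. Infected 5 h with 3.4 × 10^5 tdTomato-expressing CL-strain trypomastigotes/well, washed, then serial test compound dilutions in quadruplicate. Controls were uninfected, drug-only and untreated-infected wells, plus benznidazole reference at 3.5 and 1.5 μM. Fluorescence read day 3 post-infection; IC50 by non-linear regression.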

T. cruzi = settings: in vivo; cited from earlier work

CCCCCCC(F)(P(=O)(O)O)P(=O)(O)O [Compound 41, 1-(Fluoro-n-heptylidene)-1,1-bisphosphonic acid]
IC50 (T. gondii tachyzoites): > 10000 nM | IC50 [1]: > 1000 nM | IC50 [2]: 241 ± 120 nM

CCCCC(F)(P(=O)(O)O)P(=O)(O)O [Compound 39, 1-(Fluoro-n-pentylidene)-1,1-bisphosphonic]
IC50 (T. gondii tachyzoites): > 10000 nM | IC50 [1]: > 1000 nM | IC50 [2]: 3420 ± 1670 nM

O=C(Cn1ccnc1[N+](=O)[O-])NCc1ccccc1 [benznidazole, reference compound]
IC50 (T. cruzi amastigotes; Trypanosoma cruzi, Vero, 72 h, read-out: IC50 T. cruzi amastigotes): 2770 ± 488 nM

CCCCCCCCC(F)(P(=O)(O)O)P(=O)(O)O [Compound 43, 1-(Fluoro-n-nonylidene)-1,1-bisphosphonic acid]
IC50 (T. gondii tachyzoites): 2670 nM | growth inhibition of T. cruzi intracellular amastigotes (T. cruzi amastigotes; at 10 μM): 13% at 10 μM | IC50 [1]: > 1000 nM | IC50 [2]: 35 ± 19 nM

O=P(O)(O)C(F)P(=O)(O)O [Compound 35, 1-(Fluoromethylene)-1,1-bisphosphonic acid]
IC50 (T. gondii tachyzoites): > 10000 nM | IC50 [1]: > 1000 nM | IC50 [2]: > 10000 nM

CCCCCCCCCC(F)(P(=O)(O)O)P(=O)(O)O [Compound 44, 1-(Fluoro-n-decylidene)-1,1-bisphosphonic acid]
IC50 (T. gondii tachyzoites): > 10000 nM | IC50 [1]: > 1000 nM | IC50 [2]: 60 ± 6 nM

CC(F)(P(=O)(O)O)P(=O)(O)O [Compound 36, 1-(Fluoroethylidene)-1,1-bisphosphonic acid]
IC50 (T. gondii tachyzoites): > 10000 nM | IC50 [1]: > 1000 nM | IC50 [2]: > 10000 nM

CCCCCC(F)(P(=O)(O)O)P(=O)(O)O [Compound 40, 1-(Fluoro-n-hexylidene)-1,1-bisphosphonic acid]
IC50 (T. gondii tachyzoites): > 10000 nM | IC50 [1]: > 1000 nM | IC50 [2]: 160 ± 78 nM

CCCCCCCC(F)(P(=O)(O)O)P(=O)(O)O [Compound 42, 1-(Fluoro-n-octylidene)-1,1-bisphosphonic acid]
IC50 (T. gondii tachyzoites): > 10000 nM | IC50 [1]: > 1000 nM | IC50 [2]: 616 ± 259 nM

CCC(F)(P(=O)(O)O)P(=O)(O)O [Compound 37, 1-(Fluoro-n-propylidene)-1,1-bisphosphophonic acid]
IC50 (T. gondii tachyzoites): > 10000 nM | IC50 [1]: > 1000 nM | IC50 [2]: > 10000 nM

CCCC(F)(P(=O)(O)O)P(=O)(O)O [Compound 38, 1-(Fluoro-n-butylidene)-1,1-bisphosphonic acid]
IC50 (T. gondii tachyzoites): > 10000 nM | IC50 [1]: > 1000 nM | IC50 [2]: > 10000 nM

O=P(O)(O)C(O)(Cc1cccnc1)P(=O)(O)O [Risedronate, risedronate]
survival of T. cruzi-infected mice (T. cruzi): significantly increase survival
